# Compound activity from PubChem.
# Rows were chosen to be rich in hits. Some 3.1% of all compounds tested hit in one or more screens of this group.
# UBC9 SUMO inh: SUMOylation inhibition | P63279 | HTRF SUMOylation assay, SAE1/SAE2 + UBC9, in vitro | inhibition, % at 35 µM | 0.36% of 290,000 active | AID 2006; in the data active = inhibition above about 50%, passing the limit was not always enough
# Target sequence (P63279 whole entry, looked up): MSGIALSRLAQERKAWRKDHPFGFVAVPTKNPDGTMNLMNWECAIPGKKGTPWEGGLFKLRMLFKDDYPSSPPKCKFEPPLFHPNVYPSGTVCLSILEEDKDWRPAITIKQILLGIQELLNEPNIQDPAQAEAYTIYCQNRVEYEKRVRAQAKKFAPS
# IMP-1 inh: blocks Pseudomonas aeruginosa IMP-1 metallo-beta-lactamase; purified IMP-1, nitrocefin hydrolysis, epi-absorbance fluorescence; inhibition, % at 5.6 µM; 0.45% of 290,000 active; AID 1556;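 active = inhibition above the mean plus 3 SD of all compounds in the same screening run, cut at about 4.5% in these data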;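 note: 0% = IMP-1 with DMSO and 100% = DMSO wells lacking enzyme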
#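 System – purified recombinant IMP-1 beta-lactamase · Input – IMP-1 dispensed at 0.2 nM · Timing – 15 min preincubation plus 25 min reaction at 25 °C · Signal – Epi-absorbance fluorescence, 480 nm excitation, 530 nm emission · Measure – percent IMP-1 inhibition derived from blank-referenced optical density · Controls – Enzyme-plus-DMSO low control, enzyme-free DMSO high control · Replication – singlicate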
# VIM-2 inh: blocks Pseudomonas aeruginosa VIM-2 metallo-beta-lactamase. 0.89% of 290,000 active. purified VIM-2, nitrocefin hydrolysis, epi-absorbance fluorescence. inhibition, % at 5.6 µM;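 active = inhibition above the mean of all tested compounds plus 3 SD, cutoff set per screening run, cut at about 7.5% in these data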;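 note: red hydrolysis product quenches plate fluorescence so inhibitors raise well fluorescence; 0% = enzyme with DMSO and 100% = DMSO without enzyme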
# PHOSPHO1 block: inhibitors of human PHOSPHO1 phosphatase; inhibition, % at 13.3 µM; 1.1% of 290,000 active; recombinant PHOSPHO1, absorbance phosphatase assay; Q8TCT1; in the data active = inhibition above about 60%
# Target sequence (Q8TCT1 whole entry, looked up): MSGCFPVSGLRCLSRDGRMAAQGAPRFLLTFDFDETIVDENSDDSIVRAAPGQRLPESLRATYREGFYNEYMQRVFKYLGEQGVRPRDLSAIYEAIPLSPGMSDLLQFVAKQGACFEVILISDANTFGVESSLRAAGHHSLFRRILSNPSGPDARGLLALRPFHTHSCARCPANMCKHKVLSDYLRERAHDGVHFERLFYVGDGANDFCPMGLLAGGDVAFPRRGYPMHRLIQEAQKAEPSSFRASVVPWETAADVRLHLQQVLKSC
# HCV core dimer: blocks dimerization of HCV core protein; TR-FRET GST/Flag-core106 dimerization, 1536-well; 0.33% of 300,000 active; inhibition, % at 5 µM;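 active = inhibition above the mean of all tested compounds plus 3 SD, set per screening campaign, cut at about 45% in these data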
#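 Assay system – GST-tagged and Flag-tagged HCV core protein residues 1-106 · Quantity – core106 proteins, GST 13.5 nM and Flag 17 nM · Benchmarks – unlabelled core106 and no-GST-core106 wells · Read-out basis – percent inhibition of core106 dimerization signal · Detection – time-resolved FRET, ex 340 nm, em 617 and 671 nm · Schedule – 4 h at 22.5 °C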
# HCV NS3 hel inh: HCV NS3 helicase inhibition; NS3 helicase DNA unwinding, Cy5 molecular beacon fluorescence; inhibition, % at 10.9 µM; 0.56% of 290,000 active; AID 1800;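 active = inhibition above the mean of all tested compounds plus 3 SD, set per campaign, cut at about 35% in these data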;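 note: 0% = DMSO wells and 100% = thioflavine S control wells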
#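 Assay system: hepatitis C virus NS3 helicase domain fragment enzyme. Also added: annealed dual-labelled DNA beacon duplex, ATP-started. Timing: 1 h reaction at 25 °C, ATP-initiated. Technique: Cy5 fluorescence at 0 and 60 min, beacon hairpin quenching. Evaluation: % inhibition of unwinding. Replication: one well per compound.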
# The depositor's hits bear a star; x = no result given.
SMILES,UBC9 SUMO inh,IMP-1 inh,VIM-2 inh,PHOSPHO1 block,HCV core dimer,HCV NS3 hel inh
O=C(Nc1nnc(C2CC2)s1)C1Cc2ccccc2CN1S(=O)(=O)c1cccs1 (stereo unspecified),13,1,0,5,67*,-3
Cc1ccc(NC(=O)CSCC(=O)OC(C)C(=O)Nc2ccc(S(N)(=O)=O)cc2)c(C)c1 (stereo unspecified),x,x,x,x,-1,x
O=C(COC(=O)/C=C/c1ccc(Br)o1)Nc1ccc2[nH]c(=O)[nH]c2c1,x,x,x,x,90*,x
CCCCN(C(=O)c1ccc2c(c1)OCO2)c1ccccc1,12,0,0,41,1,15
Cc1nc2sc(C(=O)Nc3ccccc3Cc3ccccc3)c(C)c2c(=O)[nH]1,24,0,0,38,6,-9
COCCn1c(N)c(C(=O)NCC2CCCO2)c2nc3ccccc3nc21 (stereo unspecified),91*,-4,0,2,8,15
CCn1c(SCC(=O)c2cc(C)n(CC3CCCO3)c2C)nc2ccccc21 (stereo unspecified),12,-1,-2,73*,8,12
CCN1CCN(c2nc(C)nc3c2sc(=S)n3C)CC1,13,-4,5,60*,x,7
CCCOC1CCCN(C(=O)c2ccc3oc(C(C)C)nc3c2)C1 (stereo unspecified),-3,-4,0,-29,1,-8
OCC[C@@H]1C[C@H](O)[C@@H](O)[C@]2(OCCc3ccccc32)O1,13,-2,-1,36,3,-1
CSc1ccccc1C(=O)NC1CCCCC1,7,0,-2,-9,0,-12
OCCn1nc2c3ccccc3nc-2n(-c2ccccc2)c1=S,6,-1,0,76*,0,6
Cc1cc(NS(=O)(=O)c2ccc(NC(=O)CSc3nc4ncc(Br)cc4[nH]3)cc2)nc(C)n1,29,-1,-2,72*,3,-6
O=C1N[C@@H](Cc2ccccc2)C(=O)N2[C@H]1C[C@]1([C@]34C[C@H]5C(=O)N[C@@H](Cc6ccccc6)C(=O)N5[C@H]3N(S(=O)(=O)c3ccccc3)c3ccccc34)c3ccccc3N(S(=O)(=O)c3ccccc3)[C@H]21,x,x,x,x,60*,x
Cc1ccc2c(c1)N(CC(=O)NCCCN1CCCCC1)C(=O)CO2,10,-2,-2,32,3,1
Cc1cccc(N(CC(N)=O)C2SC(=O)N(c3ccccc3)C2=O)c1 (stereo unspecified),0,6.6*,-2,29,-1,1
CCOc1ccc(N2CC(=O)SC2=S)cc1,-5,-3,-3,30,-1,18
CSc1nnc(-c2ccc(NC(N)=S)cc2)o1,0,4.6*,1,51,2,13
CCOC(=O)c1sc(NC(=O)CSc2nnc(Cc3ccccc3)o2)c(C#N)c1C,4,-3,-3,86*,23,7
O=C(Cn1sc2ccccc2c1=O)NC12CC3CC(CC(C3)C1)C2,6,-7,-2,84*,-9,2
C=CCSc1nnc(-c2cc3c(C(F)(F)F)nn(C)c3s2)n1C,-13,-1,0,24,-3,-1
CC(C)(O)c1[nH]c2ccc(C#N)cc2c1C(C)(C)O,19,4.9*,3,-7,11,27
O=C1/C(=C/c2ccncc2)SC(=S)N1Cc1ccccc1,-9,6.2*,1,1,-1,5
CN(C(=O)CC1C(=O)NCCN1Cc1cccc(F)c1F)C1CC(C)(C)NC(C)(C)C1 (stereo unspecified),0,-1,-1,14,8,5
O=C1NC(=S)S/C1=C\C=C\c1ccc([N+](=O)[O-])o1,86*,-1,3,-84,x,21
SMILES,UBC9 SUMO inh,IMP-1 inh,VIM-2 inh,PHOSPHO1 block,HCV core dimer,HCV NS3 hel inh
CC(=O)Oc1c(-c2ccco2)oc2ccccc2c1=O,-12,1,3,-50,-2,8
CC(=O)Nc1c(NC(=O)CC#N)[nH]c2c(c1=O)c(=O)n(C)c(=O)n2C,15,-3,-2,16,-4,10
Cc1cc(NC(=O)CCSc2ccc(Cl)cc2)no1,0,-3,-3,62*,-8,1
CC(=O)Nc1ccc(NC(=O)Cn2c(-c3ccc(F)cc3)cnc2SCC(=O)Nc2c(C)cccc2C)cc1,51*,0,-3,-22,12,7
CCCC(C)C(=O)Nc1nc(C)c(-c2csc(Nc3cc(OC)ccc3OC)n2)s1 (stereo unspecified),-3,-3,-2,77*,-8,-4
CCN(CC)C(=O)CSc1nnc2sc3ccccc3n12,5,-2,-2,62*,-3,4
COc1ccc2cc(C3OCCO3)c(Cl)nc2c1,7,-2,-2,-11,4,5
Cn1c(=O)[nH]c(=O)c2c1nc(N/N=C/C(Br)=C/c1ccccc1)n2CCO,10,-7,-2,8,-3,-6
Nc1c(S(=O)(=O)c2cccc(Cl)c2)c2nc3ccccc3nc2n1/N=C/c1ccc(O)c(O)c1,21,-5,-2,4,71*,11
COc1ccc(-n2nc([N+](=O)[O-])c(=NCCCN3CCCC3=O)n2O)cc1,0,0,0,61*,-3,7
Cc1ccc(S(=O)(=O)C(CCC(=O)N2CCOCC2)S(=O)(=O)c2ccc(C)cc2)cc1,12,-3,-2,-33,-4,0
COc1ccc2nc(Nc3nc(CSc4nnnn4-c4ccccc4)cc(=O)[nH]3)nc(C)c2c1,23,4.9*,1,26,1,7
CCn1c(CNC(=O)c2cccc(C)c2)nnc1SCC(=O)NC1CCCC1,1,-2,-3,8,-1,4
CCOC(=O)C1=C(CSc2nc(C)cc(C)c2C#N)OC(N)=C(C#N)C1c1ccccc1 (stereo unspecified),23,-1,2,91*,18,15
COC(CNC(=O)c1cn(C)c2ccc(S(=O)(=O)N(C)C3CCCCC3)cc2c1=O)OC,9,1,-1,22,2,8
COc1ccc(-n2c(SC3CCOC3=O)nc3ccccc3c2=O)cc1Cl (stereo unspecified),8,-2,-3,28,5,5
CN1CCN(S(=O)(=O)c2ccc3[nH]c(=O)oc3c2)CC1,1,0,-2,-3,-5,3
Cc1ccc2nc(C)cc(Nc3ccc4c(c3)OCCO4)c2c1,-8,-2,11*,-14,-4,0
COC(c1ccccc1)c1nnc(CCC(=O)NCCCc2ccccc2)o1 (stereo unspecified),12,0,-1,39,-4,-16
COc1ccc(NC(=O)CN(C)C(=O)c2cc3c(s2)CCC3)cc1,x,x,x,x,70*,x
CCc1ccc(/C=C2\Oc3c(ccc(O)c3CN3CCN(C)CC3)C2=O)cc1,27,-2,2,0,-2,-14
CC1CC(C)CN(C(=O)c2ccc(NS(=O)(=O)c3ccc4[nH]c(=O)[nH]c4c3)cc2)C1 (stereo unspecified),x,x,x,x,-1,x
